The record followed here is ChEMBL document CHEMBL1146073, “A pyridazine series of alpha2/alpha3 subtype selective GABA A agonists for the treatment of anxiety” (J Med Chem, 2006).

The nature of data set [1]: Plasma clearance in Rhesus monkey. It is filed as ADME, organism-based, Macaca mulatta. In outline: (§1)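 Pharmacokinetics from six animals per species: three dosed iv and three dosed po.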
A short description of data set [2]: Half life in Rhesus monkey. The data set is classed as ADME, organism-based, Macaca mulatta. Conditions: in vivo. The essentials: as §1
The test system of data set [3] is Rattus norvegicus. In words: Anxiolytic activity in rat plus-maze assay at 0.3 mg/kg, po. The data set is classed as functional, organism-based. Set-up: dose 0.3 mg/kg. In outline: (§2)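 Rats given vehicle (0.5% methyl cellulose) or compound orally; chlordiazepoxide 5 mg/kg ip as positive control. Placed on elevated plus maze 30 min after dosing; time on open arms recorded as anxiety index. Significance versus vehicle at p < 0.05; mean ± SEM, n = 16-18/group.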

Data set [4] deals with GABA-A receptor; alpha-5/beta-3/gamma-2 (Homo sapiens) (UniProt P18507+P28472+P31644). Kind of data set: Efficacy against recombinant human GABA-Aalpha5 plus beta-3-gamma-2 expressed in L(tk-) cells by whole cell patch clamp method. It is filed as functional, cell-based. The essentials: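 Whole-cell patch clamp on αxβ3γ2 receptors stably expressed in L(tk-) cells, measuring the effect on current evoked by an EC20-equivalent of GABA. Reported relative to full agonist chlordiazepoxide (=1.0), or as direct percent modulation of the EC20 control, with inverse agonism given as percent. Mean of at least four independent experiments.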
A general note: The patch-clamp technique gives a direct electrical read-out from membranes.

The target in data set [5] is T1, GABA-A receptor; anion channel (Rattus norvegicus) (UniProt O09028+P15431+P18506+P18508+P19969+P20236+P23574+P23576+P28471+P28473+P30191+P62813+P63079+P63138+Q91ZM7+Q9ES14). Kind of data set: Receptor occupancy in vivo by displacement of [3H]Ro-151788 binding from GABA-A receptor in rat at 1 mg/kg, po. It is filed as functional, organism-based. On the set-up: dose 1 mg/kg. The essentials:
(§3)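 Rat in vivo occupancy measured by [3H]Ro 15-1788 binding after oral dosing. Rats taken as a subgroup after the plus-maze trial, i.e. 30 min post-dose or later. ED50 derived from dose-dependent occupancy. Mean ± SEM, n = 5-10/group.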
For orientation: Displacement assays read how much labelled ligand stays bound in the presence of the test substance.

Data set [6] relates to Rattus norvegicus. Kind of data set: Anxiolytic activity in rat plus-maze assay at 1 mg/kg, po.
Data set [7] relates to Rattus norvegicus. In words: Anxiolytic activity in rat plus-maze assay at 1 mg/kg, po. Set-up: dose 1 mg/kg. The data set is classed as functional, organism-based. The essentials: as §2
For data set [8], the target named is T1, GABA-A receptor; anion channel (Rattus norvegicus). In words: Receptor occupancy in vivo by displacement of [3H]Ro-151788 binding from GABA-A receptor in rat at 0.1 mg/kg, po. The data set is classed as functional, organism-based. On the set-up: dose 0.1 mg/kg. In outline:
as §3

A word on the clearance: it is the volume of plasma or blood freed of the substance per unit of time. Usually half-life stands for the time in which the quantity being followed falls by half.

Activity calls are given as the source filed them. The rule behind the calls is not given here.

Regarding `Fc1cnc(-c2cc(-c3cnnc(-c4c(F)cncc4F)c3)ccc2F)c(F)c1`, the clearance in data set [1] is 6 mL/min/kg. The compound further showed a half-life in data set [2] of 8.4 h. Further, in the data set with Rattus norvegicus [3], the result was Active. The Efficacy in data set [4] is -5%.

Turning to `Fc1cnc(-c2cc(-c3ccc(F)c(-c4ncc(F)cc4F)c3)cnn2)c(F)c1`, the Activity in data set [5] was found to be 71%. Further, the outcome in the data set with Rattus norvegicus [6] was Active.

With `Fc1cnc(-c2cc(-c3ccc(F)c(-c4ncccc4F)c3)cnn2)c(F)c1`, the result in the data set on Rattus norvegicus [7] was Active. Besides, the Activity in data set [8] came to 57%.
